Most compounds without a hit are left out; they make up all but 3.7% or so of the library.
OX1R antag-1: antagonists of human orexin 1 receptor (OX1R); O43613; OX1R-expressing cells, FRET antagonist read-out; inhibition, % at 6.6 µM; 330,000 compounds, 1.8% hits; in the data active = inhibition mostly above about 38%, no sharp cut-off; inactive = mostly below about 40%;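 note: 0% = agonist challenge alone and 100% = reference antagonist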
Target sequence (O43613 whole entry, looked up): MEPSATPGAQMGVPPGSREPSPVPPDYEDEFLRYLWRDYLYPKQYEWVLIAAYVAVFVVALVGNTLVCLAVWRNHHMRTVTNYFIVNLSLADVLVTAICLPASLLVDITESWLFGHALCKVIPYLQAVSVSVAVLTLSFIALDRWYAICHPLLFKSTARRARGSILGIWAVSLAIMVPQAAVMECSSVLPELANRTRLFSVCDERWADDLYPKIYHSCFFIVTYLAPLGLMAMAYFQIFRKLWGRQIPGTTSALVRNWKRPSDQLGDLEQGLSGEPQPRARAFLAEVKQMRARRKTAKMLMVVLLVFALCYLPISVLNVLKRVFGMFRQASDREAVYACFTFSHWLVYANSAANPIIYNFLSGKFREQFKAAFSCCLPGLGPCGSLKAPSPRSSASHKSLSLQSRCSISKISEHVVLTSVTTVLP
OX1R antag-2: antagonists of human orexin 1 receptor | O43613 | CHO/OX1R cells, Fluo-8 calcium fluorescence, orexin A | inhibition, % at 5 µM | 330,000 compounds, 0.43% hits;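 active = inhibition above its plate's threshold, mean inhibition of all tested compounds on the plate plus 3 SD, cut at about 37% in these data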;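 note: 0% = orexin A challenge wells and 100% = SB-334867-A antagonist wells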
EP2 modulator: modulators of human EP2 prostaglandin E2 receptor; AID 940; 260,000 compounds, 0.83% hits; induction, % at 25 µM; EP2-expressing cells, cAMP HTRF FRET, PGE2 co-stimulation; P43116;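 active = compounds whose cAMP rise, as percent of the full-agonist control response, exceeds 60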;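 note: rat C6 glioma line stably carrying human EP2 under a CMV promoter; the protocol text gives 20 µM as final concentration; 100% = response of wells given 1 µM PGE2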
CHO parental Ca: counter-screen: ATP calcium response change in parental CHO cells. parental CHO-K1, ATP-induced calcium, Fluo-8 fluorescence. inhibition, % at 5.6 µM. 330,000 compounds, 0.63% hits. AID 463079;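 active = inhibition above that plate's mean sample inhibition plus 3 SD, cut at about 26% in these data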;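 note: 0% = ATP-challenged DMSO wells and 100% = DMSO wells without ATP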
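Material: Parental CHO cells | Reagent: ATP | Compound dosing: Single nominal dose of 5.6 µM per compound | Detection: Intracellular calcium via Fluo-8 no-wash fluorescent dye | Read-out: % inhibition of ATP-induced calcium mobilization | Benchmarks: Low control ATP plus DMSO, high control DMSO only | Replicates: Singlicate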
GPR7 antag: blocks human GPR7 receptor signaling. GPR7-expressing cells, fluorescence antagonist assay. inhibition, % at 4.4 µM. 290,000 compounds, 1.1% hits. AID 1861; in the data active = inhibition above about 16%, passing the limit was not always enough;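 note: cells stimulated with the agonist NPW; 0% = agonist with vehicle and 100% = vehicle without agonist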
EP2 antag: inhibitors of human EP2 prostaglandin E2 receptor; inhibition, % at 25 µM; P43116; C6 glioma cells expressing human EP2, cAMP TR-FRET; cells stimulated with saturating PGE2; 260,000 compounds, 0.52% hits;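 active = percent inhibition above 40 after rounding to a whole number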;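 note: rat C6 glioma host cells with rolipram phosphodiesterase inhibitor present; the protocol text gives 20 µM as final concentration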
* hit, by the source's call.

How did CCn1c(SCC(=O)N2CCCCCC2)nnc1-c1ccoc1C do in these assays?
EP2 modulator: 5.7; EP2 antag: 5.2

What do the screens show for `O=C(Cc1ccc([N+](=O)[O-])cc1)NCc1ccc2c(c1)OCO2`?
OX1R antag-1: 39.0; OX1R antag-2: 8.8; EP2 modulator: 14.8; CHO parental Ca: -2.8; GPR7 antag: 6.4; EP2 antag: 7.4

What do the screens show for `Cc1ccc(CSc2nnc(-c3cccc(S(=O)(=O)N4CCOCC4)c3)n2C2CCCC2)cc1`?
OX1R antag-1: 6.4; OX1R antag-2: -14.4; EP2 modulator: -15.3; CHO parental Ca: -13.0; GPR7 antag: -1.7; EP2 antag: 5.0

What do the screens show for `CCCOC(=O)/C(=C\c1ccc([N+](=O)[O-])o1)NC(=O)c1ccccc1`?
OX1R antag-1: 48.8; OX1R antag-2: -18.2; EP2 modulator: -3.2; CHO parental Ca: -12.0; GPR7 antag: -4.9; EP2 antag: 13.8

What do the screens show for `Cc1nn2c(CN(C(=O)COc3ccccc3)c3ccccc3)nnc2c2ccccc12`?
OX1R antag-1: 61.6*; OX1R antag-2: -0.2; EP2 modulator: -6.6; CHO parental Ca: -10.1; GPR7 antag: -11.9; EP2 antag: 7.2

How did O=C(OCCNC(=O)c1cc2ccccc2oc1=O)c1cccnc1 do in these assays?
OX1R antag-1: 5.8; OX1R antag-2: -20.3; EP2 modulator: 64.3*; CHO parental Ca: -3.0; GPR7 antag: -8.9; EP2 antag: 9.5

Results for Cn1ncc2c(Nc3ccccc3Cl)nc(Nc3ccccc3Cl)nc21 ?
OX1R antag-1: 17.7; OX1R antag-2: -16.6; EP2 modulator: 44.3; CHO parental Ca: -32.8; GPR7 antag: -34.8; EP2 antag: 5.8

What do the screens show for `CCCC(c1nnnn1C1CCCCC1)N(Cc1ccco1)Cc1cc2cc(C)c(C)cc2[nH]c1=O` (stereo unspecified)?
EP2 modulator: 71.8*; EP2 antag: 8.5

How did COc1ccc(-n2ccnc(SCC(=O)NC3CCCCC3)c2=O)cc1 do in these assays?
OX1R antag-1: 20.9; OX1R antag-2: -10.1; CHO parental Ca: -4.2; GPR7 antag: 4.5

How did COCCOc1ccc(C(F)(F)F)cc1NC(=O)c1ccccc1 do in these assays?
OX1R antag-1: 12.4; OX1R antag-2: -34.1; EP2 modulator: 10.8; CHO parental Ca: 8.0; GPR7 antag: -7.2; EP2 antag: 11.5

What do the screens show for `Cc1cc(C)c2[nH]c(=O)c(C(c3nnnn3C3CCCCC3)N(C)C3CCCCC3)cc2c1` (stereo unspecified)?
EP2 modulator: 6.0; EP2 antag: 11.1

How did Cc1ccc(Nc2cc(C)nn2-c2nc(C)cc(=O)[nH]2)cc1 do in these assays?
OX1R antag-1: 9.6; OX1R antag-2: 40.6*; EP2 modulator: 42.0; CHO parental Ca: 54.8*; GPR7 antag: 5.2; EP2 antag: 8.6

What do the screens show for `COc1ccc(C2CC(c3ccccc3)=NN2C(=O)COC(=O)c2ccc(S(C)(=O)=O)cc2)cc1` (stereo unspecified)?
OX1R antag-1: 11.7; OX1R antag-2: -22.7; CHO parental Ca: 1.6

Results for CN(Cc1cn(C)nc1-c1ccc(Oc2ccccc2)cc1)Cc1cnc2ccccn12 ?
OX1R antag-1: 36.5; OX1R antag-2: 25.9; EP2 modulator: -8.7; CHO parental Ca: 18.9; GPR7 antag: 5.3; EP2 antag: 6.3

What do the screens show for `Cc1ccc(NC(=O)C2CCN(S(=O)(=O)c3ccc(Cl)c(C(F)(F)F)c3)CC2)nc1`?
OX1R antag-1: 9.2; OX1R antag-2: -8.0; CHO parental Ca: 0.8

Results for O=C1C(O)=C(O)C(=O)c2ccccc21 ?
OX1R antag-1: 13.0; OX1R antag-2: -0.1; CHO parental Ca: 7.0; EP2 antag: 10.9

What do the screens show for `Cc1ccc(C(=O)N/C(=C\c2ccc(-c3cccc([N+](=O)[O-])c3)o2)C(=O)NC(C)(C)C)cc1`?
OX1R antag-1: 74.0*; OX1R antag-2: 1.2; EP2 modulator: 18.9; CHO parental Ca: -16.9; GPR7 antag: -10.0; EP2 antag: 9.0

How did CC1Oc2ccccc2N(Cc2ccccc2Cl)C1=O (stereo unspecified) do in these assays?
OX1R antag-1: 13.1; OX1R antag-2: -29.2; EP2 modulator: 49.6; CHO parental Ca: -29.0; GPR7 antag: -9.0; EP2 antag: 8.4

Results for Cc1cc[n+](CC[n+]2ccc(C)cc2)cc1 ?
OX1R antag-1: 15.3; OX1R antag-2: -14.5; CHO parental Ca: 7.4

Results for Cc1cc2cc(OCc3ccccc3)ccc2n1C ?
OX1R antag-1: 16.5; OX1R antag-2: -19.1; CHO parental Ca: 5.1; GPR7 antag: -12.3

What do the screens show for `C=CCNC(=O)c1c(NC(=O)c2ccc(OCC)cc2)sc2c1CCCC2`?
EP2 modulator: 24.6; EP2 antag: 19.4

Results for COc1ccc(/C=N/NC(=O)c2nn(-c3ccc(Cl)cc3)c(=O)c3c(N)scc23)cc1 ?
OX1R antag-1: 51.8*; OX1R antag-2: -14.2; EP2 modulator: -13.3; CHO parental Ca: -7.5; GPR7 antag: -4.2; EP2 antag: 3.0

How did Cc1ccc(CN(c2ccc(C(=O)Nc3ccc4c(c3)OCO4)cc2)S(C)(=O)=O)cc1 do in these assays?
OX1R antag-1: -1.2; OX1R antag-2: -12.8; EP2 modulator: -38.7; CHO parental Ca: -9.2; GPR7 antag: 2.9; EP2 antag: 6.8

How did Cc1cccc(OCC(=O)OCC(=O)Nc2sccc2C(N)=O)c1 do in these assays?
OX1R antag-1: 2.9; OX1R antag-2: 43.6*; CHO parental Ca: 33.1*

Results for Cc1ccccc1S(=O)(=O)N1[C@@H](c2ccccc2)C(C(=O)O)=CC[C@H]1c1ccc(Cl)cc1 ?
OX1R antag-1: 76.0*; OX1R antag-2: 7.1; CHO parental Ca: -20.2

How did Cc1cc(C)n(-c2nc(-c3ccccc3)cs2)n1 do in these assays?
OX1R antag-1: 77.5; OX1R antag-2: 25.8; EP2 modulator: -35.2; CHO parental Ca: -16.3; GPR7 antag: 4.4; EP2 antag: 22.1

Results for CSc1ccccc1-c1n[nH]c(=S)o1 ?
EP2 modulator: 38.4; GPR7 antag: -4.5; EP2 antag: 46.4*

How did CCN(CC)c1ccc(NC(=O)CNCc2cccs2)c(C)c1 do in these assays?
EP2 modulator: -59.6; EP2 antag: 10.6

What do the screens show for `Cc1[nH][nH]c(=O)c1N=Nc1ccc(F)cc1`?
OX1R antag-1: 16.3; OX1R antag-2: -28.4; CHO parental Ca: -9.4; GPR7 antag: 3.6

What do the screens show for `O=[N+]([O-])c1ccc(S(=O)(=O)Nc2ccncc2)cc1`?
OX1R antag-1: 24.5; OX1R antag-2: -0.7; CHO parental Ca: 15.2; GPR7 antag: -13.0

What do the screens show for `Cc1cc(C)c2cc(C#N)c(NCCOC(=O)c3ccccc3C)nc2c1`?
OX1R antag-1: 36.5*; OX1R antag-2: -0.4; EP2 modulator: 23.4; CHO parental Ca: -41.8; GPR7 antag: -17.1; EP2 antag: -3.3

Screens from PubChem BioAssay.
